# rRNA inh HTS = inhibitors of bacterial rRNA selective over humanized ribosomes; E. coli WT GFP vs humanized-ribosome RFP mutants, fluorescence, 24 h; hits give low values; DMSO median 0, no signal -100; GFP signal change (wild-type ribosome), % (test concentration not listed); hit rate 1.6% among 350,000; AID 720706;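 active = significant combined selectivity score with lowered wild-type GFP, culture density cut under 30%, mutant RFP and density less affected; inactive = any of these conditions unmet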
# S100A4 inh HTS = S100A4-myosin IIA interaction inhibition | inhibition, % at 10.7 µM | P26447 | hit rate 0.14% among 360,000 | S100A4/TAMRA-MyoIIA peptide fluorescence polarization;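 active = mean inhibition of at least 70% across replicates, with every replicate also reaching that level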
# Target sequence (P26447 whole entry, looked up): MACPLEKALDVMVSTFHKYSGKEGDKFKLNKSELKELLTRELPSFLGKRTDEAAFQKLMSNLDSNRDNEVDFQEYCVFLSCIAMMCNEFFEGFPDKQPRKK
#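 assay system = human S100A4 monomer with TAMRA-labelled myosin IIA peptide | also added = labelled myosin peptide probe, 5 nM | incubation = 5 min between mix addition and reading | control set = DMSO and TFP controls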
# FN deposit inh = fibronectin deposition inhibition; AH1F fibroblasts, Alexa488-fibronectin deposition fluorescence, overnight; inhibition, % at 12.6 µM; hit rate 0.086% among 350,000;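 active = mean inhibition across replicates of 30% or more, regardless of how many single replicates reach that level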;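 also: positive control wells lacked labelled fibronectin entirely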
#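 Material: AH1F fibroblasts assembling fluorescent fibronectin matrix; amount: 10000 AH1F cells/well; medium: DMEM, 2% serum; reagent: Alexa488-fibronectin, 24 nM final in well; dosing: single compound dose, delivered by pin transfer; incubation: 1 h adhesion, overnight exposure; detection: fluorescence after three HBSS washes, excitation 485 nm, emission 525 nm; measure: fibronectin deposition inhibition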
# HIV Env fusion = inhibitors of HIV Env-mediated cell fusion. inhibition, % at 12.3 µM. hit rate 1.1% among 360,000. AID 651610. HeLa-JRFL Env/CEM21 cell fusion, luciferase;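 active = mean replicate inhibition score of at least 50 and every replicate individually at or above 50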;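 also: 0% = plate neutral controls and 100% = maraviroc near 300 nM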
# miR-122 sensor = inhibitors of miR-122 in Huh7 cells | hit rate 0.3% among 340,000 | activation (reporter increase), % at 12.5 µM | AID 602342 | Huh7 miR-122 Renilla luciferase sensor, 48 h; neutral wells = 0, positive control = 100;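 active = mean replicate activation score at least 90 and every replicate individually at or above 90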;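 also: higher luciferase means less miR-122 activity so hits act as miR-122 inhibitors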
# Vif inh = HIV Vif inhibition | inhibition, % at 7.49 µM | HEK293T cells, Vif self-association by quenched fluorescence, imaging, 24 h | hit rate 0.35% among 340,000; in the data active = inhibition above about 50%, passing the limit was not always enough
# * = called active by the depositor; nt = no result shown; [ ] = another dose, or the depositor's remark. Rows were chosen to be rich in hits. Some 2.6% of all compounds tested hit in one or more screens of this group.
SMILES,rRNA inh HTS,S100A4 inh HTS,FN deposit inh,HIV Env fusion,miR-122 sensor,Vif inh
C[C@@H]1CN([C@H](C)CO)C(=O)c2cccc(NC(=O)c3cnccn3)c2O[C@H]1CN(C)Cc1ccccc1,-2,1,nt,64*[16.7 µM],11[16.7 µM],nt
C[C@H]1CN([C@@H](C)CO)C(=O)c2cccc(N(C)C)c2O[C@@H]1CN(C)Cc1ccc(-c2ccccc2)cc1,-5,2,nt,11[16.7 µM],-2[16.7 µM],nt
CCN(c1ccccc1)S(=O)(=O)c1ccc(Cl)c(NC(=O)CSc2nnc(C)s2)c1,-32*,1,5,10,-2,-1
CCN(Cc1ccccc1)c1ccc(/C=N/N2CCOCC2)cc1,-22*,-9,-4,-15,nt,4
CCOc1ccccc1OCCCC(=O)N1CCN(S(=O)(=O)c2ccc(Cl)cc2)CC1,-11,-1,-2,nt,-11,19
CC(=O)N(C)C[C@H]1Oc2ccc(N(S(C)(=O)=O)S(C)(=O)=O)cc2C(=O)N(C)C[C@@H]1C,4,nt,-15,nt,nt,nt
COc1ccc(C(=O)Nc2ccc(N3CCN(C(=O)C(C)C)CC3)cc2)cc1[N+](=O)[O-],nt,nt,1,nt,-4,64*
CS(=O)(=O)N1CCc2cc(C(=O)N3CCN(c4ccccc4)CC3)ccc21,2,-32,3,-7,-1,1
COCC(=O)N(C)C[C@@H]1Oc2cc(-c3ccc(C)cc3)ccc2S(=O)(=O)N([C@@H](C)CO)C[C@@H]1C,-5,1,1,-13[16.7 µM],-19[16.7 µM],nt
O=C(O)CCSc1ncnc2sc(-c3ccccc3)cc12,5,6,3,68*,-3,0
C[C@@H]1CN([C@@H](C)CO)C(=O)c2cc(-c3ccccc3)cnc2O[C@H]1CN(C)Cc1ccc(C(=O)O)cc1,0,-5,-1,-6[16.7 µM],1[16.7 µM],nt
COc1ccc(Sc2cnn(-c3ccccc3)c(=O)c2Cl)cc1,nt,nt,nt,nt,nt,51*
C[C@H](CO)N1C[C@H](C)[C@H](CN(C)S(=O)(=O)c2cccs2)Oc2ccc(NC(=O)C3CCCCC3)cc2CC1=O,-3,-27,nt,61*[16.7 µM],4[16.7 µM],nt
O=C(C[C@H]1CC[C@H]2[C@@H](COC[C@@H](O)CN2Cc2ccccc2)O1)NCc1ccccc1Cl,-11,1,-9,nt,-4[16.7 µM],nt
C[C@H]1CCCCO[C@H](CN(C)S(=O)(=O)c2ccccc2)[C@@H](C)CN([C@@H](C)CO)C(=O)c2cc(NC(=O)Nc3ccc(C(F)(F)F)cc3)ccc2O1,6,-6,-13,13[16.7 µM],4[16.7 µM],nt
CN1C(=O)c2cc(NC(=O)C3CCCCC3)ccc2OC[C@H]2O[C@H](CC(=O)NCCc3ccncc3)CC[C@H]21,0,-5,-2,12[16.7 µM],-6[16.7 µM],nt
N#C/C(=C(\O)Cc1ccccc1)c1nc2ccccc2[nH]1,nt,nt,nt,nt,11,6
COc1ccc(NC(=O)Nc2ccc3c(c2)[C@H]2C[C@H](CC(=O)N4CCN(C)CC4)O[C@H](CO)[C@H]2O3)cc1,3,10,nt,-2[16.7 µM],-3[16.7 µM],nt
COc1ccc(S(=O)(=O)N(C)C[C@H]2Oc3ccc(NC(=O)c4ccncc4)cc3C(=O)N([C@@H](C)CO)C[C@@H]2C)cc1,-5,8,nt,nt,-27[16.7 µM],nt
COc1cc2c(cc1OC)C(c1c(Cl)cccc1Cl)NC(=O)C2 (stereo unspecified),4,-2,-8,-19,nt,13
O=C(NCCO)c1nc2ccccc2s1,nt,nt,nt,nt,-4,-2
COc1cccc(CNC(=O)CNC(=S)N(Cc2ccccc2)Cc2ccccc2F)c1,-25,-3,-6,23,nt,-9
CCCN1C[C@@H](C)[C@@H](OC)CN(C)C(=O)c2ccc(NC(=O)c3ccccc3)cc2OC[C@H]1C,0,12,-18,nt,-12[16.7 µM],nt
CCc1cccc(NC(=O)CCS(=O)(=O)c2cc3c(cc2C)NC(=O)CO3)c1,-11,-4,-1,-19,nt,134*
COc1ccc(N(CC(=O)NCCSc2ccc(C)cc2)S(=O)(=O)c2ccccc2)c(OC)c1,-14,-1,5,37,nt,4
SMILES,rRNA inh HTS,S100A4 inh HTS,FN deposit inh,HIV Env fusion,miR-122 sensor,Vif inh
O=S(=O)(NCC1CCCO1)c1ccc(S(=O)(=O)N(Cc2ccccc2F)C2CCCCC2)cc1 (stereo unspecified),nt,nt,0,59*,13,nt
COc1ccc(S(=O)(=O)N2CCCCN3[C@H](CO)[C@H](c4ccc(C#CC(C)C)cc4)[C@H]3C2)cc1,-16,2,5,nt,-9[16.7 µM],nt
S=C(NCCCN1CCOCC1)N1CCN(c2nc(-c3ccc(Cl)cc3)cs2)CC1,-60,8,3,75*,nt,0
Cn1c(CSCc2ccc(Cl)cc2)n[nH]c1=S,-23*,-3,nt,-10,-7,-18
FC(F)(F)c1nc(-c2cccnc2)ncc1-c1nnnn1-c1ccccc1,nt,nt,4,0,2,18
Cc1cccc(N2C(=O)CN(Cc3cccs3)C2=S)c1,-4,3,-23,14,6,4
Cc1ccc(CNC(=O)CNC(=S)N(Cc2ccccc2)Cc2ccccc2F)cc1,-30*,-5,-9,16,nt,-3
COc1cccc(C(=O)NNC(=O)CCc2ccccc2)c1,-21*,-2,-1,14,-5,0
C[C@H]1CN([C@@H](C)CO)C(=O)c2cccc(NC(=O)C3CCCCC3)c2O[C@H]1CN(C)CC1CCCCC1,3,-9,nt,-41[16.7 µM],64[16.7 µM],nt
CCCc1cn(CC[C@@H]2CC[C@H](NC(=O)C3CCC3)[C@@H](CO)O2)nn1,-2,-2,nt,10[16.7 µM],nt,nt
CO[C@H]1CN(C)C(=O)c2cc(NC(C)=O)ccc2OC[C@@H](C)N(Cc2ccccn2)C[C@@H]1C,1,1,-4,nt,-3[16.7 µM],nt
COc1ccc(C(=O)NC(=S)NNC(=O)c2c(-c3ccccc3)noc2C)cc1OC,-40,-2,-1,17,0,3
COc1ccc(-c2cn3cc(C(=O)NN)ccc3n2)cc1,-11,-3,-1,-24,nt,-1
O=C(C[C@H]1CC[C@H]2[C@@H](COC[C@@H](O)CN2S(=O)(=O)c2ccc(Cl)cc2)O1)NCc1ccc(Cl)c(Cl)c1,-48,3,-2,nt,-2[16.7 µM],nt
CC1CCCN(C(=O)Cc2cccc3ccccc23)C1 (stereo unspecified),-29*,1,0,18,2,-6
CC(Oc1ccc2c(-c3ccccc3)cc(=O)oc2c1)C(=O)N[C@H](Cc1c[nH]c2ccccc12)C(=O)O (stereo partly specified),-24*,-7,nt,nt,-22,13
Cc1cc(C2(c3ccc(O)c(C)c3)C(=O)N(C)c3ccc(Br)cc32)ccc1O,-40*,1,-5,-6,-4,-4
C[C@H]1CCCCO[C@@H](CN(C)S(=O)(=O)c2cccs2)[C@@H](C)CN([C@@H](C)CO)C(=O)c2cc(NC(=O)C3CCCCC3)ccc2O1,1,-9,nt,-70[16.7 µM],-7[16.7 µM],nt
Cc1onc(-c2c(Cl)cccc2Cl)c1C(=O)Nc1ccc2c(c1)OCO2,-22*,3,nt,nt,nt,-11
COc1ccc(Cl)cc1-c1cc(C(=O)N[C@H](C)c2ccccc2)[nH]n1,-6,141*,7,nt,4,10
O=C(O)c1ccc(N/N=C/c2c[nH]c3ccccc23)cc1,-5,-6,0,59*,-4,-3
CC(C)Cc1cc(C(=O)O)c2ccccc2n1,nt,nt,nt,nt,-6,3

# Screening data: PubChem, Broad Institute
